The target of assay [1] is T1, Prostaglandin G/H synthase 2 (Mus musculus, UniProt Q05769).
T1 sequence (Q05769 whole entry): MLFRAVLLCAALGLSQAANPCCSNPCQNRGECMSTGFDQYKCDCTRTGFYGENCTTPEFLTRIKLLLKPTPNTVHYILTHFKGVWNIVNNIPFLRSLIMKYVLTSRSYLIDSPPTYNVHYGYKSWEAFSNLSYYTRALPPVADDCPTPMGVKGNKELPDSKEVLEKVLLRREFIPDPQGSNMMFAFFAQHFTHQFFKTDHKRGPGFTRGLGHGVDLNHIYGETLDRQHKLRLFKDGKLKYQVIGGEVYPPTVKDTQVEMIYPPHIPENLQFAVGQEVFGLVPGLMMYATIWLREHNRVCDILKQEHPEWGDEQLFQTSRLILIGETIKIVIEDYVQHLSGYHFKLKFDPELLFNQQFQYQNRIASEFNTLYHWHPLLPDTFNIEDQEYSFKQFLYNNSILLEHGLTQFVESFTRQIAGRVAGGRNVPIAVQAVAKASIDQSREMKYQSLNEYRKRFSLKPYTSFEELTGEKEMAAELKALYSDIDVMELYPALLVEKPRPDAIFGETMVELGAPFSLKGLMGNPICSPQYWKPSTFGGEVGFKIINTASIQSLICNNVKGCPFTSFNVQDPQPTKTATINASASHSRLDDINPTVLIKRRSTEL
As to the kind of experiment: Inhibition of mouse COX-2 using [14C] arachidonic acid as substrate preincubated for 17 mins before substrate addition measured after 3 mins by thin-layer chromatographic analysis.

The target of assay [2] is T2, Prostaglandin G/H synthase 1 (Ovis aries, UniProt P05979).
T2 sequence (P05979 whole entry): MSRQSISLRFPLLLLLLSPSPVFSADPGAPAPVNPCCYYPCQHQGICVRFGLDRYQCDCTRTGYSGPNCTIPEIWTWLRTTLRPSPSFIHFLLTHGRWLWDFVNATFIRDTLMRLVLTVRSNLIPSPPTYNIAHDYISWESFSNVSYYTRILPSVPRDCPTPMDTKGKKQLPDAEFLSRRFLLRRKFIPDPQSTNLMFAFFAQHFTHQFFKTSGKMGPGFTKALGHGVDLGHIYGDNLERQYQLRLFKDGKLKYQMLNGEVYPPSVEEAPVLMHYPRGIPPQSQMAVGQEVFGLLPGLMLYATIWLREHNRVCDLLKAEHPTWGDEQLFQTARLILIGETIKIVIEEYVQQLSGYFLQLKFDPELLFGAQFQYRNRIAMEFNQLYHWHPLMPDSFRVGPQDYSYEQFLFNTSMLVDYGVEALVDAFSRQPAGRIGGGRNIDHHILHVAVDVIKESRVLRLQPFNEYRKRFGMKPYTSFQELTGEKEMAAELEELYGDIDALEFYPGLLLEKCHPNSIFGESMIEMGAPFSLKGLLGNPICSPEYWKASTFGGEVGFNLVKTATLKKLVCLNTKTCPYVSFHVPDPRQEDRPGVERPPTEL
As to the kind of experiment: Inhibition of ovine COX-1 using [14C] arachidonic acid as substrate preincubated for 17 mins before substrate addition measured after 3 mins by thin-layer chromatographic analysis.

The target in assay [3] is T3, Prostaglandin G/H synthase 1 (Ovis aries) (UniProt P05979).
T3 sequence (whole entry): T2 sequence (P05979 whole entry)
Description: Inhibition of ovine COX-1 using [14C] arachidonic acid as substrate at 4 uM preincubated for 17 mins before substrate addition measured after 3 mins by thin-layer chromatographic analysis. In short, it runs like this:
(§1)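 Purified ovine COX-1 or murine COX-2 preincubated with a single 4 μM inhibitor concentration for 17 min. […] Reaction quenched; radioactive products extracted and quantified. Mean ± SEM of two experiments.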

The subject of assay [4] is MDA-MB-231. Description: Cytotoxicity against human MDA-MB-231 cells after 48 hrs by WST1 assay. The assay is classed as functional, cell-based. Conditions: MDA-MB-231, 48 h. Background: Formazan colour is commonly taken as a measure of viable cells.
The target in assay [5] is T4, Prostaglandin G/H synthase 2 (Mus musculus) (UniProt Q05769).
T4 sequence (whole entry): T1 sequence (Q05769 whole entry)
As to the kind of experiment: Inhibition of mouse COX-2 using [14C] arachidonic acid as substrate at 4 uM preincubated for 17 mins before substrate addition measured after 3 mins by thin-layer chromatographic analysis. In short, it runs like this: as §1

The test system of assay [6] is OVCAR-3. Description: Cytotoxicity against human OVCAR3 cells after 2 days by WST1 assay. In kind it is functional, cell-based. Conditions: OVCAR-3, 48 h. In short, it runs like this: (§2)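 Viability of human ovarian carcinoma NIH-OVCAR-3 cells, which express COX-1 but no detectable COX-2, after a 2-day compound treatment. Concentrations up to 250 μM tested. EC50 for growth inhibition derived from concentration–response curves.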

Assay [7] deals with T5, Prostaglandin G/H synthase 2 (Homo sapiens) (UniProt P35354).
T5 sequence (whole entry): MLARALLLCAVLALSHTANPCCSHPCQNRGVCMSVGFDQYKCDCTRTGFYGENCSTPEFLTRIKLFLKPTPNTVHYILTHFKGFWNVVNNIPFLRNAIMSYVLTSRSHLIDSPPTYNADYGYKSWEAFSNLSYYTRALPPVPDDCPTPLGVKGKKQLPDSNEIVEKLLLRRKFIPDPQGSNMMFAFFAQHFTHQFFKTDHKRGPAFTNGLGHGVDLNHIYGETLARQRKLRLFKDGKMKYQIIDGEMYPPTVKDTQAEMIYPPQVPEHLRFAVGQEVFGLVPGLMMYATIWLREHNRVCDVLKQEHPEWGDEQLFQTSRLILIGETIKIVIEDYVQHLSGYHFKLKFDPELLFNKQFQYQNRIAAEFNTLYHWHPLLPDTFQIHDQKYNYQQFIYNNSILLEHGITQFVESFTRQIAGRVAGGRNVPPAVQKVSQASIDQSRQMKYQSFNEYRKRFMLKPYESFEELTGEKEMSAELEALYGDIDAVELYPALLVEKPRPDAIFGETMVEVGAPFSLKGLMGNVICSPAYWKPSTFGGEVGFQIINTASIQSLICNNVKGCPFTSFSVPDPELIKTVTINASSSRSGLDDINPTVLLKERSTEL
As to the kind of experiment: Inhibition of COX-2 in human HNSCC 1483 cells using [14C] arachidonic acid as substrate at 5 uM preincubated for 30 mins before substrate addition measured after 30 mins. The assay is classed as cell-based.

Assay [8] concerns OVCAR-3. Description: Cytotoxicity against human OVCAR3 cells growth inhibition up to 250 uM after 2 days by WST1 assay. In kind it is functional, cell-based. In short, it runs like this: as §2
The target of assay [9] is T3, Prostaglandin G/H synthase 1 (Ovis aries). Description: Inhibition of ovine COX-1 using [14C] arachidonic acid as substrate at 25 uM preincubated for 17 mins before substrate addition measured after 3 mins by thin-layer chromatographic analysis.

We go through 25 molecules from ChEMBL document CHEMBL2062428, “Cyclooxygenase-1-selective inhibitors based on the (E)-2'-des-methyl-sulindac sulfide scaffold” (J Med Chem, 2012).

By IC50 is commonly meant the concentration needed to halve the response being measured. The low end stands for inhibition by little substance, the high end for a need for much substance. For orientation: inhibition means the drop in the measured response relative to a control, in per cent. Broadly, the EC50 is the concentration giving half of the maximal effect. Read a low EC50 as an effect from little substance.

Structures are written as SMILES. Activity calls are given as the source filed them. The rule behind the calls is not given here.

With `O=C(O)CC1=C/C(=C\c2ccc(-c3ccccc3)cc2)c2ccc(F)cc21`, the IC50 in [1] is more than 4 µM; in assay [2] it was 0.57 µM. Further, the values for the inhibition in assay [3] and in assay [5] were 75% and 1%, respectively. The EC50 came out at 141 µM in [4] and 132 µM in assay [6]. Further, in assay [7], the inhibition result was “inactive”.

As for `CSc1ccc(/C=C2\C=C(CC(=O)NS(=O)(=O)C(F)(F)F)c3cc(F)ccc32)cc1`, the inhibition in assay [3] amounted to 65%; in [5] it was 15%. Moreover, it took 215 µM to reach a half-maximal effect in assay [4] (EC50).

As to `CSc1ccc(/C=C2/C(C)=C(CC(=O)O)c3cc(F)ccc32)cc1` [SULINDAC SULFIDE], the “growth inhibition (GI)” value in assay [8] is “inactive”. In assay [4], this molecule registered an EC50 of 209 µM.

For the molecule `O=C(O)CC1=C/C(=C\c2cnc(-c3ccccc3)nc2)c2ccc(F)cc21`, the figures for the inhibition in assay [3] and in [5] were 35% and 8%, respectively.

As for `COc1ccc(/C=C2\C=C(CC(=O)O)c3cc(F)ccc32)cc1`, the inhibition in assay [3] turned out to be 62%; in [5], 22%.

Take `CSc1ccc(/C=C2\C=C(CC(=O)NS(=O)(=O)c3ccc(C)cc3)c3cc(F)ccc32)cc1`: the inhibition in [3] amounted to 55%; in assay [5], 20%.

Regarding `O=C(O)CC1=C/C(=C\c2cccc3ccccc23)c2ccc(F)cc21`, the figures for the inhibition in assay [3] and in assay [5] were 53% and 7%, respectively.

For `O=C(O)CC1=C/C(=C\c2ccc([S+]([O-])C(F)(F)F)cc2)c2ccc(F)cc21` (configuration not stated), the inhibition was determined as 51% in [3] and 15% in [5].

With `O=C(O)CC1=C/C(=C\c2cccc3cccnc23)c2ccc(F)cc21`, the inhibition amounted to 51% in assay [3] and 0% in [5].

`O=C(O)CC1=C/C(=C\c2ccccc2)c2ccc(F)cc21`: the inhibition is 74% in assay [3] and 34% in [5].

In assay [2], `CCOC(=O)CC1=C/C(=C\c2ccc(-c3ccccc3)cc2)c2ccc(F)cc21` came in with an IC50 of 1.1 µM. Moreover, the results for the inhibition in assay [3] and in assay [5] were 64% and 28%, respectively.

For `C#Cc1ccc(/C=C2\C=C(CC(=O)O)c3cc(F)ccc32)cc1`, the inhibition was found to be 62% in assay [3] and 17% in assay [5].

In the case of `CC(C)(C(=O)O)C1=C/C(=C\c2ccc(-c3ccccc3)cc2)c2ccc(F)cc21`, in [2], the IC50 came to 2.2 µM. The molecule also displayed an inhibition in assay [3] of 58%.

`CSc1ccc(/C=C2\C=C(CC(=O)O)c3cc(F)ccc32)cc1`: the inhibition in assay [3] is 65%; in assay [5], 10%. This molecule registered an EC50 in assay [6] of 223 µM. Moreover, the inhibition entry in [7] is “inactive”.

As for `CSc1ccc(/C=C2\C=C(CC(N)=O)c3cc(F)ccc32)cc1`, the figures for the inhibition in assay [3] and in [5] were 21% and 5%, respectively.

Regarding `O=C(O)CC1=C/C(=C\c2ccc(C(=O)O)cc2)c2ccc(F)cc21`, the inhibition stood at 43% in [3] and 0% in assay [5].

As to `CC1=C(CC(=O)O)c2cc(F)ccc2/C1=C/c1ccc([S+](C)[O-])cc1` (configuration not stated) [SULINDAC SULFOXIDE], the midpoint of the response in assay [6], the EC50, lay at 210 µM.

As for `O=C(O)CC1=C/C(=C\c2ccc3nccnc3c2)c2ccc(F)cc21`, the inhibition in [3] was 31%; in assay [5], 29%.

For the molecule `CSc1ccc(/C=C2\C=C(CC(=O)OC(C)C)c3cc(F)ccc32)cc1`, the inhibition in [3] came out at 27%; in assay [5], 0%.

`O=C(O)CC1=C/C(=C\c2ccc(-c3ccc(C(F)(F)F)cc3)cc2)c2ccc(F)cc21`: the values for the inhibition in assay [3] and in assay [5] were 31% and 15%, respectively.

For `CSc1ccc(/C=C2\C=C(CC(=O)NS(=O)(=O)c3ccc(C(F)(F)F)cc3)c3cc(F)ccc32)cc1`, the values for the inhibition in [3] and in assay [5] were 48% and 19%, respectively.

Consider `COc1ccc2c(c1)C(CC(=O)O)=C/C2=C\c1ccc(SC)cc1`, for which the inhibition in assay [9] stood at 19%.

As to `O=C(CC1=C/C(=C\c2ccc(-c3ccccc3)cc2)c2ccc(F)cc21)NS(=O)(=O)C(F)(F)F`, the inhibition in [3] is 99%; in assay [5], 15%.

Regarding `C#CCOc1ccc(/C=C2\C=C(CC(=O)O)c3cc(F)ccc32)cc1OCC`, the inhibition came to 68% in assay [3] and 20% in assay [5].

Consider `Cc1nc(-c2ccccc2)ncc1/C=C1\C=C(CC(=O)O)c2cc(F)ccc21`, for which the inhibition in assay [3] and in assay [5] was 19% each time.
